# FXN GAA850 act: frataxin GAA850 promoter activation. HEK293 lucGAA850 FXN promoter luciferase reporter, 24 h; percent of 10 µM SAHA response. activation, % at 6 µM. 0.56% of 360,000 active;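 active = activation above the average of all compounds screened plus 3 SD, cutoff fixed separately per campaign, cut at about 7.5% in these data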;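 also: 0% = DMSO wells and 100% = 10 µM SAHA wells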
# SR-BI uptake up: activators of SR-BI mediated HDL lipid uptake | activation, % at 12.5 µM | 0.096% of 320,000 active | CHO ldlA[mSR-BI] cells, DiI-HDL uptake fluorescence, 3 h; 100 = double the neutral-control signal;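 active = mean replicate activation of at least 60% and every replicate at or above 60%; inconclusive = mean or all-replicate condition met, but not both; inactive = mean below 60% and not all replicates reaching 60%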;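 also: 0% = median plate neutral-control signal and 100% = twice that signal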
#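 Assay system: LDL receptor-deficient CHO ldlA cells overexpressing murine SR-BI / Medium: BSA-supplemented, HEPES-buffered Ham's F12, pH 7.4 / Probe or stimulus: DiI-labelled HDL at 10 µg/mL final / Timing: compound with DiI-HDL co-incubation, 3 h at 37 °C / Technique: bottom-read cell fluorescence after medium removal, ex 550/em 595 nm / Measure: HDL uptake via cellular fluorescence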
# AHR act: human AHR activation; activation, % at 5 µM; AHR-responsive luciferase reporter cells, luminescence; P35869; 2.5% of 320,000 active; AID 2796; in the data active = activation above about 47%;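 also: 0% = vehicle wells and 100% = reference agonist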
# SR-BI HDL uptake: blocks mouse SR-BI lipid uptake from DiI-HDL. AID 488896. Q61009. ldlA[mSR-BI] CHO cells, DiI-HDL uptake fluorescence, 3 h. 0.96% of 320,000 active. inhibition, % at 12.5 µM;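 active = mean replicate inhibition of at least 70% and a set share of replicates each scoring 70 or more; inconclusive = meets just one of the two criteria; inactive = fails both criteria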;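 also: 0% = median of neutral control wells and 100% = median of positive control wells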
# Target sequence (Q61009 whole entry, looked up): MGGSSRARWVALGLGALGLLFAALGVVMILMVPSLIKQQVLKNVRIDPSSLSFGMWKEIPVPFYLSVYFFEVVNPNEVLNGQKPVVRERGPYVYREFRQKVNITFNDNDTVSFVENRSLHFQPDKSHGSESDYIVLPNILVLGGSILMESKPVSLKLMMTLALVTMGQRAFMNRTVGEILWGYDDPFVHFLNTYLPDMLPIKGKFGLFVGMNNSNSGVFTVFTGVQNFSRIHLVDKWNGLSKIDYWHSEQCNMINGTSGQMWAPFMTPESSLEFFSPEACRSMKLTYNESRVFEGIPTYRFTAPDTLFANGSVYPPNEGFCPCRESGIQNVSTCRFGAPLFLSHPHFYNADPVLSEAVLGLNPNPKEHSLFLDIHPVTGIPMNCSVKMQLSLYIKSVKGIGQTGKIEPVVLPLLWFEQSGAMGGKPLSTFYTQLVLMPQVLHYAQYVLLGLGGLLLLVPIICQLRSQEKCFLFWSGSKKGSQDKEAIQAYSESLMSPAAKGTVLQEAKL
# JMJD2C inh: blocks human GASC-1 demethylase activity. Q9H3R0. GST-JMJD2C(1-420) H3K9me3 demethylation, DELFIA europium. inhibition, % at 2.35 µM. 0.069% of 330,000 active. AID 2099;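 active = more than half of a compound's replicate wells show inhibition beyond 50%, single wells judged on their own value; inconclusive = some, but no more than half, of replicates pass 50% inhibition; inactive = no replicate passes 50% inhibition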;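 also: signal counts dimethyl H3K9 product captured on neutravidin plate; 0% = median of DMSO wells and 100% = 0.3 times that DMSO median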
# An asterisk follows results filed as active; i = inactive; u = inconclusive; x = not tested or not shown. Rows were chosen to be rich in hits. Some 3.7% of all compounds tested hit in one or more screens of this group.
SMILES,FXN GAA850 act,SR-BI uptake up,AHR act,SR-BI HDL uptake,JMJD2C inh
CCN(CC(=O)Nc1c(F)cccc1F)C(=O)CCC(=O)c1ccc(C)cc1,0,-17,-2,17,-16
COc1ccc(C(=O)C2CCCN(C(=O)Cn3nc(C)cc3C)C2)cc1F (stereo not drawn),0,x,1,x,-17
O=C(O)COn1c(-c2ccc(Cl)cc2)nc2ccc(Cl)cc21,5,-4,67*,4,-1
CCC(C)C(NC(=O)c1ccc(Cl)cc1Cl)C(=O)O (stereo not drawn),0,27,-1,-27,-6
COc1ccc(/C=C/C(=O)Oc2cccc(/C=N/NC(=O)c3cccc(F)c3)c2)cc1,-1,-73,1,73*,11
CC(=O)Nc1cccc(-c2ccnc3c2CC(C)(C(=O)NCc2ccc(N(C)C)cc2)O3)c1 (stereo not drawn),-4,x,x,x,x
CC(=O)N1Cc2cc([N+](=O)[O-])ccc2Oc2ccccc21,3,-13,0,13,2
CNC(=S)N/N=C/c1ccc(-c2ccc(C(=O)O)cc2)o1,0,19,6,-19,-8
Cc1c(N=Nc2ccc(O)cc2)c(=O)n(-c2ccccc2)n1C,3,0,56*,0,-15
Cc1cccc(C(=O)Nc2ccc(C(=O)/C=C/c3cccnc3)cc2)c1,15*,-69,3,69,-2
COCCCn1c(SCC(=O)Nc2nc3ccccc3s2)nnc1-c1ccoc1C,-1,5,28,-5,9
Cc1cccc(-c2nc(Nc3ccc(N4CCOCC4)cc3)c3ccccc3n2)c1,0,-61,56*,61,1
Cc1nnc2n(c1=O)N=C(c1ccc(Cl)cc1)CS2,5,-12,79*,12,-6
CCCOc1ccc(-c2c(C(=O)N/N=C/c3cccs3)nnn2-c2nonc2N)cc1,0,-73,-1,73*,0
O=C(Cn1nc(-c2ccccc2)ccc1=O)NCc1ccc(F)cc1,1,16,2,-16,2
Cn1c(Cl)c(C(=O)Nc2ccc(Cl)cc2)c2ccccc21,0,-47,57*,47,5
CCn1c2ccccc2c2cc(NC(=O)c3cc(OC)c(OC)c(OC)c3)ccc21,2,-62,8,62,15
CCC1(c2ccc(F)cc2)NC(=O)NC1=O (stereo not drawn),0,26,-1,-26,13
COc1ccccc1Nc1nc(NCCC(C)C)nc(N)c1[N+](=O)[O-],3,x,49*,x,-30
COc1ccc(NC(=O)c2cccc(OC(F)F)c2)cc1Cl,4,-54,49*,54,8
CS(=O)(=O)Nc1ccc(Oc2ncccn2)cc1,0,37,0,-37,-13
COc1ccc(NC(=O)Cc2csc(NC(=O)Nc3ccccc3OC)n2)cc1,-2,x,x,x,x
CCCCc1cc(=O)oc2cc(C)cc(OCC(=O)Nc3ccccn3)c12,3,-32,9,32,-29
COc1ccc2cc(CN(Cc3ccco3)Cc3nnnn3C3CCCCC3)c(=O)[nH]c2c1,-1,-16,-1,16,34
CCOc1ccc(NC(=O)CN2CCN(CC(=O)Nc3ccc(F)cc3)CC2)cc1,-2,-53,5,53,-12
SMILES,FXN GAA850 act,SR-BI uptake up,AHR act,SR-BI HDL uptake,JMJD2C inh
CC(=O)Nc1sc2c(c1-c1nc3ccccc3s1)CN(C(C)C)CC2,23*,-25,74*,25,x
O=C1C=C(Nc2ccccc2C(=O)O)c2ccccc2C1=O,1,43,52*,-43,0
Cn1ccnc1SCC(=O)Nc1sccc1C#N,2,27,51*,-27,0
Oc1[nH]c2ccccc2c1N=Nc1ccccc1Cl,4,9,x,-9,x
O=C(NCCOCCNC(=O)OCc1ccccc1)OCc1ccccc1,-1,2,8,-2,10
Cc1ccc(N=Nc2c(N)n[nH]c2N)cc1,0,13,6,-13,-3
O=C(COc1cc(F)ccc1[N+](=O)[O-])Nc1ccc2c(c1)OCO2,5,2,-4,-2,9
CC1=NN(c2ccc(Cl)cc2)C(=O)C1C(c1cccc(O)c1)c1c(C)[nH]n(-c2ccc(Cl)cc2)c1=O (stereo not drawn),2,-1,67*,1,6
CC(C)[N+]1=C2C=CC=CC=C2SC12C([N+](=O)[O-])=CC(=[N+]([O-])[O-])C=C2[N+](=O)[O-] (stereo not drawn),4,-6,5,6,16
O=C(Nc1nc2c(Cl)c(Cl)ccc2s1)C1CC1,0,15,48*,-15,-486
Cc1ccc([N+](=O)[O-])cc1NC(=O)c1ccc(-c2ccccc2)cc1,-3,-53,67*,53,-1
Nc1n[nH]c(N)c1N=Nc1ccc2c(c1)OCO2,1,-20,48*,20,-6
c1ccc2c(c1)[nH]c1c(N3CCCC3)ncnc12,0,34,65*,-34,12
COc1cc2c(cc1OC)C(c1ccc(C(F)(F)F)cc1)CC(=O)N2 (stereo not drawn),3,1,54*,-1,-5
Cc1ccc(-c2nc3cc(N)ccc3o2)cc1,0,6,73*,-6,-7
OCCCCc1nccc2c1[nH]c1ccccc12,0,538*,4,i,-8
O=C1C(Cl)=C(Nc2ccc3cn[nH]c3c2)C(=O)c2ccccc21,-14,6,70*,-6,-7
Cc1ccc(C2=NN=C(NC(=O)CSc3nc(C)cc(C)n3)SC2)cc1,x,x,37,x,3
O=C(Nc1ccccc1)Nc1nc(-c2ccc(Cl)cc2)cs1,-1,-38,-4,38,-3
COCCNc1nc(C)cc(-c2cc(C(=O)NCc3ccccc3)on2)n1,2,-2,20,2,9
CCN(CC)C(=O)COc1ccc2oc(C)c(C(=O)OC(C)C)c2c1,0,-43,67*,43,-22
O=C(COC(=O)C1CCCCC1)Nc1cccc(F)c1,2,-1,0,1,-1
COc1ccc(-c2csc(Nc3ccccc3)n2)cc1,6,-73,6,73*,-17
COc1ccc(OC)c(NC(=O)c2ccccc2N(C)S(=O)(=O)c2ccc(C)cc2)c1,1,-15,1,15,2
O=C(Nc1nc2c(s1)CCCC2)c1cccs1,-2,-19,59*,19,2
CCOc1ccccc1NC(=O)Nc1ccccn1,2,x,54*,x,11
O=C(COc1ccccc1)Nc1nnc(COc2ccccc2)s1,2,-9,x,9,-3
COC(=O)C1C(=O)c2c([nH]c(C(=O)OC3CCCCC3)c2C)CC1C (stereo not drawn),5,5,-2,-5,-2
